Experimental data reported in ChEMBL document CHEMBL5252671, “Design, synthesis and evaluation of the anti-breast cancer activity of 1,3-oxazolo[4,5-d]pyrimidine and 1,3-oxazolo[5,4-d]pyrimidine derivatives” (2023).

Assays:
Type in all cases: functional
MCF7 [1] = experiment: Antiproliferative activity against human MCF7 cells assessed as inhibition of cell growth at 1 X 10^-5 M measured for 48 hrs by sulforhodamine B assay relative to control; details: MCF7, 48 h, dose 1 10^-5M
How it was run: (§1)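 NCI one-dose screen. Cells were seeded at 5000-40000/well in RPMI 1640 with 5% FBS and 2 mM L-glutamine and preincubated 24 h at 37 °C in 5% CO2. Compound was added at 10⁻⁵ M for 48 h. Cells were then fixed with 10% TCA, stained with sulforhodamine B, washed with 1% acetic acid, solubilized in 10 mM Tris and read as OD at 510 nm.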

MDA-MB-231 [2] = experiment: Antiproliferative activity against human MDA-MB-231 cells assessed as inhibition of cell growth at 1 X 10^-5 M measured for 48 hrs by sulforhodamine B assay relative to control; details: MDA-MB-231, 48 h, dose 1 10^-5M; how it was run: as §1
Hs-578T [3] = experiment: Antiproliferative activity against human Hs-578T cells assessed as inhibition of cell growth at 1 X 10^-5 M measured for 48 hrs by sulforhodamine B assay relative to control; details: dose 1 10^-5M; how it was run: as §1
BT-549 [4] = experiment: Antiproliferative activity against human BT-549 cells assessed as inhibition of cell growth at 1 X 10^-5 M measured for 48 hrs by sulforhodamine B assay relative to control; details: BT-549, 48 h, dose 1 10^-5M; how it was run: as §1
T47D [5] = experiment: Antiproliferative activity against human T47D cells assessed as inhibition of cell growth at 1 X 10^-5 M measured for 48 hrs by sulforhodamine B assay relative to control; details: dose 1 10^-5M; how it was run: as §1
MDA-MB-468 [6] = experiment: Antiproliferative activity against human MDA-MB-468 cells assessed as inhibition of cell growth at 1 X 10^-5 M measured for 48 hrs by sulforhodamine B assay relative to control; details: MDA-MB-468, 48 h, dose 1 10^-5M; how it was run: as §1
MCF7 [7] = experiment: Anticancer activity against human MCF7 cells measured at 48 hrs
How it was run: (§2)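 NCI DTP five-dose screen on the breast subpanel: compound at 0.01, 0.1, 1, 10 and 100 μM for 48 h. Cell density read by sulforhodamine B (protein content). GI50, TGI and LC50 were derived from the T, T0 and C optical densities using the NCI formulas.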

MDA-MB-231 [8] = experiment: Anticancer activity against human MDA-MB-231 cells measured at 48 hrs; how it was run: as §2
Hs-578T [9] = experiment: Anticancer activity against human Hs-578T cells measured at 48 hrs; how it was run: as §2
BT-549 [10] = experiment: Anticancer activity against human BT-549 cells measured at 48 hrs; how it was run: as §2
T47D [11] = experiment: Anticancer activity against human T47D cells measured at 48 hrs; details: for CC50: read-out: LC50 (the source's name); how it was run: as §2
MDA-MB-468 [12] = experiment: Anticancer activity against human MDA-MB-468 cells measured at 48 hrs; how it was run: as §2

Compound	inhibition at 10 µM (MCF7 [1]) [%]	inhibition at 10 µM (MDA-MB-231 [2]) [%]	inhibition at 10 µM (Hs-578T [3]) [%]	inhibition at 10 µM (BT-549 [4]) [%]	inhibition at 10 µM (T47D [5]) [%]	inhibition at 10 µM (MDA-MB-468 [6]) [%]	GI50 (MCF7 [7]) [µM]	LC50 (concentration giving 50% net cell kill) (MCF7 [7]) [µM]	TGI (MCF7 [7]) [µM]	GI50 (MDA-MB-231 [8]) [µM]	LC50 (concentration killing 50% of starting cells) (MDA-MB-231 [8]) [µM]	TGI (MDA-MB-231 [8]) [µM]	GI50 (Hs-578T [9]) [µM]	TGI (Hs-578T [9]) [µM]	GI50 (BT-549 [10]) [µM]	TGI (BT-549 [10]) [µM]	GI50 (T47D [11]) [µM]	TGI (T47D [11]) [µM]	GI50 (MDA-MB-468 [12]) [µM]	TGI (MDA-MB-468 [12]) [µM]	other results
c1ccc(-c2nc(N3CCNCC3)c3nc(-c4ccccc4)oc3n2)cc1	169	181	11	3	157	137	1.7	7.54	3.58	1.67	6.13	3.2	1.87	4.11	1.67	3.24	1.94	4.19	1.93	3.66	LC50 (50% lethal concentration) (Hs-578T [9]): 9.05 µM; LC50 (concentration giving 50% net cell kill) (BT-549 [10]): 6.27 µM; LC50 (concentration giving 50% net cell kill) (MDA-MB-468 [12]): 6.94 µM
Cc1ccc(-c2nc(N3CCCNCC3)c3oc(-c4ccc(C)cc4)nc3n2)cc1	165	179	0	10	146	95	1.85	8.14	3.88	1.69	5.73	3.11	12.6	31.9	16.3	35	1.94	4.17	1.96	4.39	LC50 (50% lethal concentration) (Hs-578T [9]): 80.9 µM; LC50 (concentration giving 50% net cell kill) (BT-549 [10]): 75.2 µM; CC50 (T47D [11]): 8.96 µM
Cc1ccc(-c2nc3nc(-c4ccccc4)nc(N4CCCNCC4)c3o2)cc1	178	187	118	72	145	168	1.48	8.29	3.5	1.81	6.1	3.32	1.83	4.02	1.63	3.19	1.72	3.5	1.59	3.35	LC50 (50% lethal concentration) (Hs-578T [9]): 8.85 µM; LC50 (concentration giving 50% net cell kill) (BT-549 [10]): 6.25 µM; CC50 (T47D [11]): 7.1 µM; LC50 (concentration giving 50% net cell kill) (MDA-MB-468 [12]): 7.04 µM
Cc1ccc(-c2nc3nc(-c4ccc(Cl)cc4)nc(N4CCCNCC4)c3o2)cc1	179	176	151	1	136	154	1.7	6.75	3.39	1.87	6.21	3.37	1.93	4.17	1.9	3.61	1.94	4.14	1.78	3.42	LC50 (50% lethal concentration) (Hs-578T [9]): 9.02 µM; LC50 (concentration giving 50% net cell kill) (BT-549 [10]): 6.86 µM; CC50 (T47D [11]): 8.84 µM; LC50 (concentration giving 50% net cell kill) (MDA-MB-468 [12]): 6.59 µM
Cc1ccc(-c2nc(N3CCNCC3)c3oc(-c4ccccc4)nc3n2)cc1	175	179	72	15	158	131	1.85	7.6	3.75	1.62	5.77	3.06	2.53	7.69	13.8	31.6	1.81	3.83	1.81	3.8	LC50 (50% lethal concentration) (Hs-578T [9]): > 100 µM; LC50 (concentration giving 50% net cell kill) (BT-549 [10]): 72.7 µM; CC50 (T47D [11]): 8.07 µM; LC50 (concentration giving 50% net cell kill) (MDA-MB-468 [12]): 7.98 µM
Cc1ccc(-c2nc3nc(-c4ccc(Br)cc4)nc(N4CCCNCC4)c3o2)cc1	176	157	130	1	108	165	1.78	6.91	3.51	1.93	8.5	4.05	17.2	37.1	16	34.6	3.06	13.9	3.98	15.9	LC50 (50% lethal concentration) (Hs-578T [9]): 80.2 µM; LC50 (concentration giving 50% net cell kill) (BT-549 [10]): 75 µM; CC50 (T47D [11]): 65.5 µM; LC50 (concentration giving 50% net cell kill) (MDA-MB-468 [12]): 52.5 µM
c1ccc(-c2nc(N3CCCNCC3)c3nc(-c4ccccc4)oc3n2)cc1	167	103	16	5	53	153	1.67	6.67	3.34	1.72	5.99	3.21	1.86	3.94	1.78	3.29	1.78	3.64	1.72	3.37	LC50 (50% lethal concentration) (Hs-578T [9]): 8.34 µM; CC50 (T47D [11]): 7.42 µM; LC50 (concentration giving 50% net cell kill) (MDA-MB-468 [12]): 6.57 µM
Cc1ccc(-c2nc3nc(-c4ccc(F)cc4)nc(N4CCCNCC4)c3o2)cc1	172	185	176	177	164	176	1.23	7.14	2.96	1.63	5.91	3.11	1.78	3.69	1.66	3.37	1.85	3.94	1.58	3.18	LC50 (50% lethal concentration) (Hs-578T [9]): 7.63 µM; LC50 (concentration giving 50% net cell kill) (BT-549 [10]): 6.85 µM; LC50 (concentration giving 50% net cell kill) (MDA-MB-468 [12]): 6.41 µM
Cc1ccc(-c2nc3nc(-c4ccccc4)nc(N4CCNCC4)c3o2)cc1	166	179	151	172	168	187	0.33	5.74	1.45	0.26	2.61	0.67	2.02	4.22	1.72	3.2	0.35	1.51	0.29	1.18	LC50 (concentration giving 50% net cell kill) (BT-549 [10]): 5.99 µM; CC50 (T47D [11]): 6.33 µM; LC50 (concentration giving 50% net cell kill) (MDA-MB-468 [12]): 4.84 µM
Cc1ccc(-c2nc(N3CCNCC3)c3oc(-c4ccc(C)cc4)nc3n2)cc1	173	172	1	17	63	133	1.72	7.86	3.68	1.74	6.81	3.44	2.27	5.83	1.71	3.32	11.4	37.4	2.13	4.77	LC50 (50% lethal concentration) (Hs-578T [9]): > 100 µM; LC50 (concentration giving 50% net cell kill) (BT-549 [10]): 6.48 µM; CC50 (T47D [11]): > 100 µM; LC50 (concentration giving 50% net cell kill) (MDA-MB-468 [12]): 13.5 µM
Cc1ccc(-c2nc3nc(-c4ccc(F)cc4)nc(N4CCNCC4)c3o2)cc1	174	129	106	1	127	46	1.66	7.4	3.51	1.86	7.09	3.63	2.06	5.12	13.6	30.1	2.3	6.92	1.74	3.38	LC50 (50% lethal concentration) (Hs-578T [9]): 37 µM; LC50 (concentration giving 50% net cell kill) (BT-549 [10]): 66.8 µM; CC50 (T47D [11]): > 100 µM; LC50 (concentration giving 50% net cell kill) (MDA-MB-468 [12]): 6.56 µM
